Bioassay records (PubChem BioAssay)
Rows were chosen to be rich in hits. Some 3.9% of all compounds tested hit in one or more screens of this group.
HTR2A ag: mouse Htr2a agonists via beta-arrestin recruitment, primary screen, cell-based, luminescence. CHO-K1 mHTR2A beta-arrestin complementation; percent of 30 µM serotonin response. activation, % at 7.6 µM. AID 624169, 2012. actives 0.66% (n = 360,000). 5-hydroxytryptamine receptor 2A (Mus musculus), P35363;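 active = activation above a run cutoff, the mean activation of all tested compounds plus 3 SD, cut at about 14% in these data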;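 note: 0% = plate median of compound wells and 100% = 30 µM serotonin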
CHRM1 PAM: human M1 muscarinic receptor positive allosteric modulators, primary screen, CHO-K1 cells, Fluo-8 calcium fluorescence, 1536-well; actives 0.088% (n = 360,000); AID 588819, 2011; CHO-K1 hM1, ACh EC20; 0% = ACh EC20, 100% = maximal ACh; activation, % at 3 µM; in the data active = activation above about 19%, passing the limit was not always enough
Target sequence (P11229 whole entry, looked up): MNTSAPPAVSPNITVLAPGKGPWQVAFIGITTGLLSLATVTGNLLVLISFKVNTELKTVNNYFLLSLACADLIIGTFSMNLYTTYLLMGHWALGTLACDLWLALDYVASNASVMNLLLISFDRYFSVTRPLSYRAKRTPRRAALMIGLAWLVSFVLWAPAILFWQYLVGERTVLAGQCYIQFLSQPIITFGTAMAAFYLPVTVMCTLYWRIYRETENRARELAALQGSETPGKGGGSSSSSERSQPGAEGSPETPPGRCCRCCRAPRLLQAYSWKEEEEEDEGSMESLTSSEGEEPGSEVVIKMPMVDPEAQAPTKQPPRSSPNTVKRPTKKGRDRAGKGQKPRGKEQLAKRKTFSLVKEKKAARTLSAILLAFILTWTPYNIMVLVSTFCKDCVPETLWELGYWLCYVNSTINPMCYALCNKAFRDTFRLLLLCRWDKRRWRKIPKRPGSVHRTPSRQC
TAAR1 antag: human TAAR1 antagonists, primary screen, Fluo-8 calcium fluorescence, CHO RD-HGA16 cells | AID 624466, 2012 | inhibition, % at 3 µM | Trace amine-associated receptor 1 (Homo sapiens), Q96RJ0 | actives 1.5% (n = 360,000) | antagonist;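 active = inhibition above a per-plate cutoff, the mean inhibition of test compounds on that plate plus 3 SD, cut at about 49% in these data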;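 note: 0% = DMSO plus EC80 beta-PEA response and 100% = DMSO alone without agonist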
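test system = CHO RD-HGA16 cells bearing hTAAR1 | replication = singlicate | controls = DMSO-only wells and EC80 β-PEA-stimulated wells | reagent = EC80 β-phenethylamine stimulus | read-out basis = percent inhibition of PEA-evoked calcium signal, max/basal emission ratio | schedule = seeding 17-24 h prior, 75-min 37 °C, 30-min RT dye loading | signal = kinetic Fluo-8 calcium fluorescence measurement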
TAAR1 ag: human TAAR1 agonists, primary screen, Fluo-8 calcium fluorescence, CHO RD-HGA16 cells | actives 0.99% (n = 360,000) | vehicle wells 0%, saturating PEA agonist 100% | AID 624467, 2012 | Trace amine-associated receptor 1 (Homo sapiens), Q96RJ0 | activation, % at 3 µM;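 active = activation above the mean activation of all test compounds in the run plus 3 SD, cut at about 38% in these data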
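System: CHO-derived RD-HGA16 cells with stable Gα16 and human TAAR1 / Times: 17-24 h plating, Fluo-8 75 min 37 °C, 30 min RT / Technique: calcium-sensitive Fluo-8 signal, excitation 470-495, emission 515-575 nm / Measure: % activation relative to PEA EC100 response / Benchmarks: DMSO and PEA EC100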
CHRM1 antagonist: human M1 muscarinic receptor antagonists, primary screen, CHO-K1 cells, Fluo-8 calcium fluorescence, 1536-well | inhibition, % at 3 µM | actives 1.3% (n = 360,000) | CHO-K1 hM1, ACh EC80 antagonist | Muscarinic acetylcholine receptor M1 (Homo sapiens), P11229;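 active = percent inhibition above its own plate's cutoff, namely the mean of that plate's compound wells plus 3 SD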;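 note: peak over basal fluorescence ratio during 140 s after agonist addition; 0% = ACh EC80 plus DMSO and 100% = DMSO alone without agonist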
M1 ag: human M1 muscarinic receptor agonists, primary screen, Fluo-8 calcium fluorescence, CHO-K1 cells, HTS | activation, % at 3 µM | Muscarinic acetylcholine receptor M1 (Homo sapiens), P11229 | actives 0.33% (n = 360,000) | CHO-K1 hM1, agonist mode; 0% DMSO, 100% acetylcholine EC100;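 active = activation above the run's mean compound activation plus 3 SD, cut at about 16% in these data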;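 note: peak over basal fluorescence ratio within a 140 s kinetic read after compound addition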
MOR ag counter: OPRM1 agonists via beta-arrestin recruitment, confirmation, counter-screen for mouse HTR2A agonist project, cell-based, luminescence, single concentration; shares compounds with HTR2A ag; U2OS OPRM1 beta-arrestin PathHunter; DMSO 0%, DAMGO 9.3 µM 100%; activation, % at 9.3 µM; actives 5.3% (n = 2,300); AID 624380, 2012;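 active = mean activation above the mean of DMSO-only wells plus 3 SD, cut at about 0.5% in these data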
HTR2A ag conf: mouse HTR2A agonists, beta-arrestin recruitment, confirmation, cell-based, luminescence, CHO-K1 PathHunter, triplicate; shares compounds with HTR2A ag; DMSO 0%, 30 µM serotonin 100%; activation, % at 7.6 µM; actives 19% (n = 2,300);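 active = mean activation across triplicates above the hit threshold derived in the original primary screen, cut at about 15% in these data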
Active calls of the source: *; . = not tested or not shown.

SMILES	HTR2A ag	CHRM1 PAM	TAAR1 antag	TAAR1 ag	CHRM1 antagonist	M1 ag	MOR ag counter	HTR2A ag conf
COc1ccc(C(C(=O)NC2CCCC2)N(Cc2ccccc2)C(=O)c2snc(C(N)=O)c2N)cc1OC (configuration not stated)	16*	5	37	23	-1	6	-1	-1
Cc1nn2c(c1-c1ccccc1)NC1=C(C(=O)CCC1)C2c1ccccc1 (configuration not stated)	16*	6	-6	5	-13	-4	-1	-3
OCC1(Cc2ccc(Cl)cc2)CCN(CC2CC=CCC2)CC1 (configuration not stated)	15*	-6	-17	4	16	-7	0	14
CCCCn1c(N)c(N(CCOC)C(=O)c2cc3c(s2)CCC(C)C3)c(=O)[nH]c1=O (configuration not stated)	15*	-1	-7	1	7	-3	-1	-1
CN(C)/N=C1\C(=O)N(CN2CCN(c3ccccc3)CC2)c2ccccc21	22*	7	-16	15	-8	-6	-1	12
Cc1cc(Cl)ccc1C(=O)C1CCCN(C(=O)c2cc(C(C)C)no2)C1 (configuration not stated)	46*	7	3	-2	-8	-3	0	-5
O=c1/c(=C/c2ccc(O)c([N+](=O)[O-])c2)sc2nc3ccccc3n12	0	9	10	4	-2	-5	.	.
Cc1ccc(C(=O)NCCCN2CCOCC2)cc1S(=O)(=O)N1CCCCC1	-2	3	0	1	-4	-8	.	.
O=C(O)c1cccc(N2C(=O)C3C4C=CC(C4=C(c4ccccc4)c4ccccc4)C3C2=O)c1 (configuration not stated)	-1	-3	6	13	17	-1	.	.
Clc1ccc2nc(-c3cccc(SC4CCCCC4)c3)c(NCc3ccccc3)n2c1	-4	-7	29	1	9	-8	.	.
Cc1c(C(=O)OC(C)C(=O)N(C)Cc2ccccc2)oc2ccccc12 (configuration not stated)	0	4	5	6	-8	-5	.	.
COc1ccc(Cl)cc1Cn1c(C)c(C(=O)N(C)Cc2ccc(F)cc2)sc1=O	6	-3	-1	1	5	-2	.	.
Cc1ccc(S(=O)(=O)N(Cc2cccnc2)Cc2cc3ccccc3[nH]c2=O)cc1	-1	-7	39	19	1	-6	.	.
COc1ccccc1CNC(=O)C[C@H]1CC[C@@H]2[C@H](COC[C@H](O)CN2Cc2ccc3c(c2)OCO3)O1	25*	.	-14	2	.	.	-1	1
COC(=O)C1=C(C)N(Cc2ccc(C(F)(F)F)cc2)C(=NCc2ccccc2C(F)(F)F)NC1c1ccccc1 (configuration not stated)	.	.	18	4	.	.	.	.
O=C(COc1ccc(Br)cc1)Nc1ccc(C(=O)Nc2ccccc2C(=O)O)cc1	18*	13	-6	-2	-13	2	0	5
CC(=O)Nc1ccc(S(=O)(=O)N2CC(=O)NC(=O)C2)cc1	20*	4	3	0	-12	-1	0	-4
Cc1ncc(CN2CCCCC2C(=O)Nc2ccc(Oc3ccccc3)nc2)cn1 (configuration not stated)	-6	-5	-19	4	10	-5	.	.
CCCCNC(=O)c1cc2ccccc2s1	-7	3	-33	3	-10	-8	.	.
NCCCC[C@@H](C(=O)NCCCCCCCCCCC(=O)N1CCNCC1)n1cc(CCO)nn1	-6	-6	-5	11	11	-15	.	.
CCC1=C(OC(=O)N(CC)CC)N2C(=O)OC(=NCC3CC3)[C@]2(C)[C@H]2C1=CC[C@H]1C(=O)N(CC)C(=O)[C@H]12	16*	0	-5	3	4	-3	0	0
Cc1ccc(-c2nn(-c3ccccc3)cc2C(=O)Nc2ccc(C(=O)O)cc2)cc1	-3	-1	29	4	3	-3	.	.
Nc1ccc2ccc(NS(=O)(=O)N3CCCCC3)cc2c1	.	.	-8	3	.	.	.	.
CCCOc1cccc(C2C(C(=O)c3cccs3)=C(O)C(=O)N2CCN2CCOCC2)c1 (configuration not stated)	-2	-7	2	2	6	-2	.	.
COc1ccc(CN2CCN(C(=O)c3ccco3)CC2)cc1	25*	0	-5	24	-7	-7	-1	103*
SMILES	HTR2A ag	CHRM1 PAM	TAAR1 antag	TAAR1 ag	CHRM1 antagonist	M1 ag	MOR ag counter	HTR2A ag conf
COc1ccc(OC)c(NC(=O)CSc2nnc3ccc(-c4ccncc4)nn23)c1	-2	-1	-15	2	0	-6	.	.
Cc1cc(Cl)cc(C)c1OCCNCc1ccccc1	21*	2	-8	16	-7	-2	0	11
Cc1ccc(S(=O)(=O)CC(=O)Nc2nc(C(C)(C)C)cs2)cc1	19*	9	-22	-5	-16	-11	0	-1
COc1ccc2cc(/C=N/NC(=O)CN(c3ccccc3C)S(=O)(=O)c3ccccc3)c(Cl)nc2c1	16*	2	4	0	2	-4	-1	-4
Cc1csc(=O)n1CCC(=O)OCC(=O)c1c(N)n(CC(C)C)c(=O)n(C)c1=O	1	-5	8	8	9	-1	.	.
COc1ccc(CNC(=S)N2CCN(Cc3ccccc3)CC2)cc1	19*	3	-10	1	-24	-2	0	9
O=C(NC(C(=O)N/N=C/c1ccccn1)c1n[nH]c(=O)c2ccccc12)c1ccccc1 (configuration not stated)	2	12	-28	3	-19	-3	.	.
O=C(Nc1ccc(C(=O)O)cc1)/C(=C/c1ccc2c(c1)OCO2)NC(=O)c1cccc(Br)c1	19*	13	8	4	-3	0	0	-5
CC(C)(C)NC(=O)C(c1cc2ccccc2o1)n1c(=O)c(-c2ccco2)nc2ccccc21 (configuration not stated)	16*	.	-12	12	.	.	-1	-4
O=C(c1ccccc1)c1cccs1	0	9	0	7	-8	-6	.	.
Cn1cc(C(F)(F)F)nc1-c1ccc(OCC(O)CNCCOc2ccc(O)c(C(N)=O)c2)cc1 (configuration not stated)	33*	-10	-5	0	0	-6	-1	116*
